Assays:
rat [1] = assay: amount in urine after dosing (umol); conditions: dosed: tert-amyl methyl ether, 38.4 ppm, inhalation, duration: 4 hr, F344 (Harlan Winkelmann)
human = assay: amount in urine after dosing (umol); conditions: dosed: tert-amyl methyl ether, 38.4 ppm, inhalation, duration: 4 hr
Method in brief: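 A PubMed search, classifier screening and manual review identified published in vivo toxicokinetic studies, which together with two structured collections supplied concentration-versus-time and amount-versus-time points. Points were mostly digitised from plot screenshots with WebPlotDigitizer, otherwise copied from tables. Dose, route, subject details and medium were hand-curated from each paper, and sampling and analytical methods are those of the sources, often unreported.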

Rat [2] = assay: concentration in urine after dosing; conditions: dosed: dibromoacetic acid, 40 mg/kg, oral, Male, F344
Rat [3] = assay: concentration in urine after dosing; conditions: dosed: dibromoacetic acid, 40 mg/kg, oral, Male, F344; remark: listed apart in the source
Rat [4] = assay: concentration in urine after dosing; conditions: dosed: dibromoacetic acid, 100 mg/kg, oral, Male, F344
Rat [5] = assay: concentration in urine after dosing; conditions: dosed: dibromoacetic acid, 100 mg/kg, oral, Male, F344; remark: listed apart in the source
Rat [6] = assay: concentration in urine after dosing; conditions: dosed: dibromoacetic acid, oral, Male, F344
Rat [7] = assay: concentration in plasma after dosing; conditions: dosed: Phenolphthalein, 25 mg/kg, iv, Female, F344
Rat [8] = assay: concentration in plasma after dosing; conditions: 3 h; dosed: Phenolphthalein; 25 mg/kg; iv; Male; F344
Rat [9] = assay: concentration in plasma after dosing; conditions: 3 h; dosed: Phenolphthalein; 25 mg/kg; iv; Male; F344; remark: listed apart in the source
Rat [10] = assay: concentration in plasma after dosing; conditions: dosed: Phenolphthalein, 25 mg/kg, iv, Female, F344; remark: listed apart in the source
Rat [11] = assay: concentration in plasma after dosing; conditions: dosed: Phenolphthalein, 25 mg/kg, iv, Male, F344
Rat [12] = assay: concentration in plasma after dosing; conditions: dosed: Phenolphthalein, 25 mg/kg, iv, Female, F344; remark: listed apart in the source
Rat [13] = assay: concentration in plasma after dosing; conditions: dosed: Phenolphthalein, 25 mg/kg, iv, Female, F344; remark: listed apart in the source
Rat [14] = assay: concentration in plasma after dosing; conditions: dosed: Phenolphthalein, 25 mg/kg, iv, Female, F344; remark: listed apart in the source
Rat [15] = assay: concentration in plasma after dosing; conditions: 5 min; dosed: Phenolphthalein; 25 mg/kg; iv; Male; F344
Rat [16] = assay: concentration in plasma after dosing; conditions: 2.5 min; dosed: Phenolphthalein; 25 mg/kg; iv; Male; F344
Rat [17] = assay: concentration in plasma after dosing; conditions: dosed: Phenolphthalein, 25 mg/kg, iv, Female, F344; remark: listed apart in the source
Rat [18] = assay: concentration in plasma after dosing; conditions: dosed: Phenolphthalein, 25 mg/kg, iv, Female, F344; remark: listed apart in the source
Rat [19] = assay: concentration in plasma after dosing; conditions: 5 min; dosed: Phenolphthalein; 25 mg/kg; iv; Male; F344; remark: listed apart in the source
Rat [20] = assay: concentration in plasma after dosing; conditions: 5 h; dosed: Phenolphthalein; 25 mg/kg; iv; Male; F344
Rat [21] = assay: concentration in plasma after dosing; conditions: dosed: Phenolphthalein, 25 mg/kg, iv, Female, F344; remark: listed apart in the source
Rat [22] = assay: concentration in plasma after dosing; conditions: dosed: Phenolphthalein, 25 mg/kg, iv, Female, F344; remark: listed apart in the source
Rat [23] = assay: concentration in plasma after dosing; conditions: 16 h; dosed: Phenolphthalein; 25 mg/kg; iv; Female; F344
Rat [24] = assay: concentration in plasma after dosing; conditions: dosed: Phenolphthalein, 25 mg/kg, iv, Male, F344; remark: listed apart in the source
Rat [25] = assay: concentration in plasma after dosing; conditions: dosed: Phenolphthalein, 25 mg/kg, iv, F344
Rat [26] = assay: concentration in plasma after dosing; conditions: dosed: Phenolphthalein, 25 mg/kg, iv, Female, F344; remark: listed apart in the source
Rat [27] = assay: concentration in plasma after dosing; conditions: dosed: Phenolphthalein, 25 mg/kg, iv, Female, F344; remark: listed apart in the source
Rat [28] = assay: concentration in plasma after dosing; conditions: dosed: Phenolphthalein, 25 mg/kg, iv, Female, F344; remark: listed apart in the source
Rat [29] = assay: concentration in plasma after dosing; conditions: dosed: Phenolphthalein, 25 mg/kg, iv, Female, F344; remark: listed apart in the source
Rat [30] = assay: concentration in plasma after dosing; conditions: 2.5 min; dosed: Phenolphthalein; 25 mg/kg; iv; Male; F344; remark: listed apart in the source
Rat [31] = assay: concentration in plasma after dosing; conditions: dosed: Phenolphthalein, 25 mg/kg, iv, Male, F344; remark: listed apart in the source
Rat [32] = assay: concentration in plasma after dosing; conditions: 5 h; dosed: Phenolphthalein; 25 mg/kg; iv; Male; F344; remark: listed apart in the source
Rat [33] = assay: concentration in plasma after dosing; conditions: dosed: Phenolphthalein, 25 mg/kg, iv, Female, F344; remark: listed apart in the source
Rat [34] = assay: concentration in plasma after dosing; conditions: 1 h; dosed: Phenolphthalein; 25 mg/kg; iv; Male; F344
Rat [35] = assay: concentration in plasma after dosing; conditions: dosed: Phenolphthalein, 25 mg/kg, iv, Male, F344; remark: listed apart in the source
Rat [36] = assay: concentration in plasma after dosing; conditions: 4 h; dosed: Phenolphthalein; 25 mg/kg; iv; Male; F344
Rat [37] = assay: concentration in plasma after dosing; conditions: 16 h; dosed: Phenolphthalein; 25 mg/kg; iv; Female; F344; remark: listed apart in the source
rat [38] = assay: concentration in blood after dosing; conditions: dosed: acrylonitrile, male

CC(C)(O)CC(=O)O [3-hydroxy-3-methyl butyrate]
rat [1]
Conditions	amount in urine
6.001 h	0.652
12.07 h	0.695
18.1 h	0.787
24.1 h	0.425
30 h	0.178
36.09 h	0.517
42.12 h	0.736
48.11 h	0.23

CC(C)(O)CC(=O)O [3-hydroxy-3-methyl-butyrate]
human
Conditions	amount in urine
6.255 h	52.2
12.14 h	81.7
18.19 h	45.7
24.05 h	43.6
30.19 h	32.9
36.26 h	24.2
42.12 h	11.1
48.2 h	19.7
305 s	19.7

O=C(O)C(=O)O [Oxalic acid]
concentration in urine [µg/mL]
Conditions	0 h	2 h	4 h	8 h	24 h	48 h
Rat [2]	63	–	–	71.1	99.3	133
Rat [3]	63.8	26.2	–	–	88.7	130
Rat [4]	53.4	–	133	–	68	72.6
Rat [5]	63.6	78.1	108	98.2	103	224

concentration in urine [µg/mL], Rat [6]
Conditions	0 h	4 h	8 h	24 h	48 h
40 mg/kg	74.6	52.7	63.5	89.1	116
100 mg/kg	64.8	105	–	108	154

O=C1OC(c2ccc(O)cc2)(c2ccc(O)cc2)c2ccccc21 [Phenolphthalein]
Conditions	concentration in plasma [µg/mL]
Rat [7], 5 min	5.18
Rat [7], 24 h	0.0694
Rat [10], 2 h	0.261
Rat [10], 8 h	0.0467
Rat [11], 4 h	0.366
Rat [11], 7 h	0.063
Rat [12], 5 h	0.0569
Rat [12], 10 h	0.0702
Rat [13], 2.5 min	164
Rat [13], 20 h	0.022
Rat [14], 4 h	0.127
Rat [14], 7 h	0.0365
Rat [17], 5 h	0.0585
Rat [17], 10 h	0.0174
Rat [18], 2.5 min	167
Rat [18], 20 h	0.0174
Rat [21], 1 h	1.4
Rat [21], 6 h	0.392
Rat [22], 3 h	0.153
Rat [22], 12 h	0.0267
Rat [24], 2 h	0.662
Rat [24], 8 h	0.0836
Rat [26], 5 min	52.1
Rat [26], 24 h	0.023
Rat [27], 4 h	0.0475
Rat [27], 7 h	0.0155
Rat [28], 1 h	0.841
Rat [28], 6 h	0.29
Rat [29], 3 h	0.336
Rat [29], 12 h	0.096
Rat [31], 1 h	2.38
Rat [31], 6 h	0.199
Rat [33], 2 h	0.261
Rat [33], 8 h	0.0432
Rat [35], 2 h	0.636
Rat [35], 8 h	0.11

Conditions	concentration in plasma [µg/mL]
Rat [8]	0.561
Rat [9]	0.0945
Rat [15]	58.5
Rat [16]	219
Rat [19]	58.3
Rat [20]	0.0191
Rat [23]	0.0245
Rat [30]	216
Rat [32]	0.552
Rat [34]	1.99
Rat [36]	0.0251
Rat [37]	0.0203

concentration in plasma [µg/mL], Rat [25]
Conditions	Female	Male
1 h	1.09	1.79
2 h	0.259	0.592
2.5 min	115	195
3 h	0.29	0.0432
4 h	0.173	0.317
5 h	0.105	0.691
5 min	52.3	51
6 h	0.0899	0.0594
7 h	0.0569	0.248
8 h	0.0324	0.274
10 h	0.0455	0.0423
12 h	0.0985	–
16 h	0.12	0.0202
20 h	0.0186	–
24 h	0.0602	–

C=CC#N [acrylonitrile]
rat [38], inhalation, duration: 3 hr, Sprague-Dawley
Conditions	concentration in blood [µg/mL]
0.103 h, 186 ppm	0.329
0.1717 h, 291 ppm	0.588
0.1772 h, 186 ppm	0.25
0.1774 h, 254 ppm	0.263
0.2565 h, 291 ppm	0.287
0.2613 h, 254 ppm	0.235
0.2676 h, 186 ppm	0.115
90 s, 254 ppm	1.64
94 s, 291 ppm	1.96
110 s, 186 ppm	0.911
337 s, 291 ppm	0.926
345 s, 254 ppm	0.473

rat [38], iv, Fisher 344 CDF(F344)/CrlBR
Conditions	concentration in blood [µg/mL]
0.1675 h, 84 mg/kg	28.2
0.1682 h, 3.4 mg/kg	0.74
0.1683 h, 55 mg/kg	27.2
0.1717 h, 47 mg/kg	13.4
0.2068 h, 55 mg/kg	21
0.208 h, 3.4 mg/kg	0.43
0.2102 h, 47 mg/kg	11.8
0.2128 h, 84 mg/kg	27.3
0.2495 h, 3.4 mg/kg	0.259
0.2506 h, 55 mg/kg	17.4
0.2512 h, 84 mg/kg	22.4
0.2575 h, 47 mg/kg	10.9
0.5008 h, 55 mg/kg	6.77
0.5014 h, 3.4 mg/kg	0.14
0.5026 h, 47 mg/kg	3.04
0.5056 h, 84 mg/kg	11.3
0.6636 h, 55 mg/kg	3.1
0.6706 h, 47 mg/kg	1.6
0.6711 h, 84 mg/kg	6.7
0.9964 h, 55 mg/kg	0.393
1.005 h, 47 mg/kg	0.287
1.006 h, 84 mg/kg	1.59
1.248 h, 55 mg/kg	0.396
1.25 h, 47 mg/kg	0.244
1.25 h, 84 mg/kg	0.532
182 s, 3.4 mg/kg	4.95
183 s, 55 mg/kg	71.4
188 s, 84 mg/kg	156
196 s, 47 mg/kg	52.8
303 s, 55 mg/kg	47.2
306 s, 3.4 mg/kg	3.11
307 s, 84 mg/kg	88.3
309 s, 47 mg/kg	38.1

— EPA's CvTdb concentration-time database
